Data reported in ChEMBL document CHEMBL1152523, “3-Substituted phenylalanines as selective AMPA- and kainate receptor ligands” (Bioorg Med Chem, 2009).
The source made the active and inactive calls. The rule behind the calls is not given here.

Assays:
[1] = target: T1, Glutamate receptor ionotropic, kainate 1 (Rattus norvegicus, UniProt P22756); test: Displacement of [3H]SYM2081 from rat recombinant iGluR5-1b expressed in baculovirus-infected insect Sf9 cells
Outline: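 Recombinant rat iGluR5(Q)1b expressed in Sf9 insect cells via baculoviral infection; competition binding against [3H]-SYM 2081 radioligand. Values from three independent experiments, expressed as mean ± SEM.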

[2] = target: Glutamate NMDA receptor (Rattus norvegicus) (UniProt P35439+Q00959+Q00960+Q00961+Q62645+Q8VHN2+Q9R1M7); test: Displacement of [3H]CGP39653 from NMDA receptor in rat cortical membrane; type: cell membranes
Outline: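 Rat brain membranes prepared per Ransom and Stec. Binding at the NMDA site measured with 2 nM [3H]CGP 39653. Three independent experiments, mean ± SEM.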

Rattus norvegicus = species: Rattus norvegicus; test: Displacement of [3H]kainic acid from kainate receptor in rat cortical membrane; type: cell membranes
Outline: (§1)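 Native rat brain membranes prepared per Ransom and Stec. Competition binding with 5 nM [3H]AMPA or 5 nM [3H]KA. Three independent experiments, mean ± SEM.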

[3] = Displacement of [3H]AMPA from AMPA receptor in rat cortical membrane; type: cell membranes; outline: as §1
[4] = target: Glutamate receptor ionotropic, kainate 2 (Rattus norvegicus) (UniProt P42260); test: Displacement of [3H]SYM2081 from rat recombinant iGluR6 expressed in baculovirus-infected insect Sf9 cells
Glutamate receptor ionotropic, kainate 2 (Rattus norvegicus), sequence (P42260 whole entry): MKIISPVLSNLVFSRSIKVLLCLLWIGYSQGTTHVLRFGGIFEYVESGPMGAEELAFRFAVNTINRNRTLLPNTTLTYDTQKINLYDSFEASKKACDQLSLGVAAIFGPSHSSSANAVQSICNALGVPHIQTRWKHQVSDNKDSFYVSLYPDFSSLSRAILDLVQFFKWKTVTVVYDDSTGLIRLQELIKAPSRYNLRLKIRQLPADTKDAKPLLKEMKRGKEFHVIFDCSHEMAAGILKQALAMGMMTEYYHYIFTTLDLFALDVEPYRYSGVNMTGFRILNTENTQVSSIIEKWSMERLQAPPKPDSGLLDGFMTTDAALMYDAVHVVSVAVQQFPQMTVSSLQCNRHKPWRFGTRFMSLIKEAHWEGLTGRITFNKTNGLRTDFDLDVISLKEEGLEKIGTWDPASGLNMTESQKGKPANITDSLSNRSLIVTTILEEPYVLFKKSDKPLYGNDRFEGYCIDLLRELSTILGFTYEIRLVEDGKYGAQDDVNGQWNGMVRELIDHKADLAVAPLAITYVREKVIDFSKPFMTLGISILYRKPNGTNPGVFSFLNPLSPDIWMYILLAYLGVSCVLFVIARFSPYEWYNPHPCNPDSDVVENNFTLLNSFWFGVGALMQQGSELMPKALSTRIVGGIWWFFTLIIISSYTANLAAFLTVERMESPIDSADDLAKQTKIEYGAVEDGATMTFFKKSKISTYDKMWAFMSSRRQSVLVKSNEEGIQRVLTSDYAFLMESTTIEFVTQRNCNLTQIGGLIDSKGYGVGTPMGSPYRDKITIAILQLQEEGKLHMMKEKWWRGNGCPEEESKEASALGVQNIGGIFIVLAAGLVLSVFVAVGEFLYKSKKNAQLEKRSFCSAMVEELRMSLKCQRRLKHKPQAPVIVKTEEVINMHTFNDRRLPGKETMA
Outline: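 Recombinant rat iGluR6(V,C,R) expressed in baculovirus-infected Sf9 insect cells. Competition binding against [3H]-SYM 2081 radioligand. Three independent experiments, mean ± SEM.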

[5] = target: T1, Glutamate receptor ionotropic, kainate 1; test: Displacement of [3H]S-glutamate from rat GluR5 S1S2 ligand binding core expressed in Escherichia coli (DE3)
Glutamate receptor 2 = Glutamate receptor 2 (Rattus norvegicus, UniProt P19491); test: Displacement of [3H]AMPA from wild type rat GluR2 S1S2 ligand binding core
Glutamate receptor 2, sequence (P19491 whole entry): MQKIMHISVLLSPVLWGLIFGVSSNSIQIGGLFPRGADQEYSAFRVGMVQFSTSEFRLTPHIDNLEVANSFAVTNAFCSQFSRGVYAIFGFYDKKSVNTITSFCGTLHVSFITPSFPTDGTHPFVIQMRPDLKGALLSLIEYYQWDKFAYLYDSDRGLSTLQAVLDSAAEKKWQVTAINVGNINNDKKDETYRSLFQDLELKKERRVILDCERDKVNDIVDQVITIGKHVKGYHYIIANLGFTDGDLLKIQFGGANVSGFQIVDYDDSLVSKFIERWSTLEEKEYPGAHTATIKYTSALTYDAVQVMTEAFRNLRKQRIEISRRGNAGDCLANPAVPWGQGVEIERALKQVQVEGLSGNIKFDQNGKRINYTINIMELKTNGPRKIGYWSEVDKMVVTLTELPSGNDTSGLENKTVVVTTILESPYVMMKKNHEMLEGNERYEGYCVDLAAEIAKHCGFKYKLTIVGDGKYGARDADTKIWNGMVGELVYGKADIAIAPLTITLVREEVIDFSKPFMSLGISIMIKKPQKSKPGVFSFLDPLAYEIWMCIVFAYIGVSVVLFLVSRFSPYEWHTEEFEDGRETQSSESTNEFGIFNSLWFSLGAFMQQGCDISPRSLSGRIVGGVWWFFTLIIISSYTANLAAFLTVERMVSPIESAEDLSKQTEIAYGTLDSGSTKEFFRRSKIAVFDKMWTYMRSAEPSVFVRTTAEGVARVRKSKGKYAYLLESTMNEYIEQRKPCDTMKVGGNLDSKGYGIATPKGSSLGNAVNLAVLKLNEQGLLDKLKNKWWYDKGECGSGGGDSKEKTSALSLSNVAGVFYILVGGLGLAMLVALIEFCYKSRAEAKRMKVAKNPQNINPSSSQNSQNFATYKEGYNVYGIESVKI

T1 sequence (P22756 whole entry): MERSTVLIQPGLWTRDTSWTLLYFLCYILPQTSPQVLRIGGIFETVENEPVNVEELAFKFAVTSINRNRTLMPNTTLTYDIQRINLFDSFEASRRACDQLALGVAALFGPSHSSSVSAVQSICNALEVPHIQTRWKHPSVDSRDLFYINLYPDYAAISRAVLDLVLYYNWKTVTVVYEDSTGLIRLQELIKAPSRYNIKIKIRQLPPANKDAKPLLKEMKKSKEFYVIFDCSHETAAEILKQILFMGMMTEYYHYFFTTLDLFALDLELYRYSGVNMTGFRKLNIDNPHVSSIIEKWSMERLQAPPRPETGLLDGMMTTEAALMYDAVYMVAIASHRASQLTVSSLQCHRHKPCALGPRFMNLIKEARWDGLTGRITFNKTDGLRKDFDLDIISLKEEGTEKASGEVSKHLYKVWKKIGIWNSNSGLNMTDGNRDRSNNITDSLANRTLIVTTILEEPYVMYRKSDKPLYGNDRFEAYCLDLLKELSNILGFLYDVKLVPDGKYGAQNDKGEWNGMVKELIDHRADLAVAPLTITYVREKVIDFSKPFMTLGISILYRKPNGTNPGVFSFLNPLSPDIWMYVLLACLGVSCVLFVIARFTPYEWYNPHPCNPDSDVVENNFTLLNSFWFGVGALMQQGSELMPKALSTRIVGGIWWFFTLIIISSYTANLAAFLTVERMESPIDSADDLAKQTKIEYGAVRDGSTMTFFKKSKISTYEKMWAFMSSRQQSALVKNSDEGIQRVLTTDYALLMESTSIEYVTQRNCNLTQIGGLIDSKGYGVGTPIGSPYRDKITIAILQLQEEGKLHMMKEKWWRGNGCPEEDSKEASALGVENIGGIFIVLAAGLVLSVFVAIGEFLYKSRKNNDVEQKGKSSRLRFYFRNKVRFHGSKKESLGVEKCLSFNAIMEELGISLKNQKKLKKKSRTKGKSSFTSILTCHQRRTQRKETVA

Row | SMILES | Ki [1] | Activity [2] | Activity (Rattus norvegicus) | IC50 [3] | Activity [4] | Kd [5] | Kd (Glutamate receptor 2)
1 | NC(Cc1cc(Cl)c(Cl)c(-c2ccc([N+](=O)[O-])cc2)c1)C(=O)O (racemic) | > 100 µM | inactive | inactive | > 100 µM | inactive |  | 
2 | CC(C)(C)c1onc(OCP(=O)(O)O)c1C[C@H](N)C(=O)O | 2.9 µM | inactive | inactive | 16 µM | inactive |  | 
3 | NC(Cc1cc(Cl)c(Cl)c(-c2ccc(-c3nnn[nH]3)cc2)c1)C(=O)O (racemic) | > 100 µM | inactive | inactive | > 100 µM | inactive |  | 
4 | NC(Cc1cccc(-c2cccc(C(=O)O)c2)c1)C(=O)O (racemic) | 7.9 µM | inactive | inactive | > 100 µM | inactive |  | 
5 | NC(Cc1cccc(-c2ccccc2C(=O)O)c1)C(=O)O (racemic) | > 100 µM | inactive | inactive | > 100 µM | inactive |  | 
6 | NC(Cc1cccc(Cc2cccc(C(=O)O)c2)c1)C(=O)O (racemic) | 50 µM | inactive | inactive | > 100 µM | inactive |  | 
7 | NC(Cc1cccc(Cc2ccc(C(=O)O)cc2)c1)C(=O)O (racemic) | ≥ 100 µM | inactive | inactive | > 100 µM | inactive |  | 
8 | NC(Cc1cc(Cl)c(Cl)c(-c2cccc(C(=O)O)c2)c1)C(=O)O (racemic) | 2.8 µM | inactive | inactive | > 100 µM | inactive |  | 
9 | N[C@H](Cc1cccc(-c2cccc(C(=O)O)c2)c1)C(=O)O | > 1000 µM | inactive | inactive |  | inactive |  | 
10 | NC(Cc1cc(Cl)c(Cl)c(-c2cccc(O)c2)c1)C(=O)O (racemic) | > 100 µM | inactive | inactive | 4.6 µM | inactive |  | 
11 | NC(Cc1cc(Cl)c(Cl)c(-c2ccc(O)cc2)c1)C(=O)O (racemic) | > 100 µM | inactive | inactive | 33 µM | inactive |  | 
12 | NC(Cc1cccc(-c2ccc(CC(=O)O)cc2)c1)C(=O)O (stereo not drawn) | > 100 µM | inactive | inactive | > 100 µM | inactive |  | 
13 | NC(Cc1cccc(-c2cccc(CC(=O)O)c2)c1)C(=O)O (racemic) | ≥ 100 µM | inactive | inactive | > 100 µM | inactive |  | 
14 | N[C@@H](Cc1cccc(-c2cccc(C(=O)O)c2)c1)C(=O)O | 4.08 µM | inactive | inactive |  | inactive |  | 
15 | NC(Cc1cc(Cl)c(Cl)c(-c2ccccc2O)c1)C(=O)O (racemic) | > 100 µM | inactive | inactive | 85 µM | inactive |  | 
16 | NC(Cc1cc(Cl)c(Cl)c(-c2cccc([N+](=O)[O-])c2)c1)C(=O)O (racemic) | > 100 µM | inactive | inactive | > 100 µM | inactive |  | 
17 | NC(Cc1cccc(Cc2ccccc2C(=O)O)c1)C(=O)O (racemic) | ≥ 100 µM | inactive | inactive | > 100 µM | inactive |  | 
18 | NC(Cc1cc(Cl)c(Cl)c(-c2ccc(C(=O)O)s2)c1)C(=O)O (racemic) | ≥ 100 µM | inactive | inactive | 61 µM | inactive |  | 
19 | N[C@@H](Cn1ccc(=O)n(Cc2ccccc2C(=O)O)c1=O)C(=O)O |  | inactive | inactive |  | inactive | 3.94 µM | 146 µM
20 | NC(Cc1cc(Cl)c(Cl)c(-c2cccc(-c3nnn[nH]3)c2)c1)C(=O)O (racemic) | ≥ 100 µM | inactive | inactive | > 100 µM | inactive |  | 
21 | NC(Cc1cc(Cl)c(Cl)c(-c2ccccc2-c2nnn[nH]2)c1)C(=O)O (racemic) | > 100 µM | inactive | inactive | > 100 µM | inactive |  | 
22 | NC(Cc1cc(Cl)c(Cl)c(-c2ccc(C(=O)O)cc2)c1)C(=O)O (racemic) | > 100 µM | inactive | inactive | 42 µM | inactive |  | 
23 | NC(Cc1cccc(-c2ccc(C(=O)O)cc2)c1)C(=O)O (racemic) | > 100 µM | inactive | inactive | 41 µM | inactive |  | 
24 | NC(Cc1cc(Cl)c(Cl)c(-c2ccccc2C(=O)O)c1)C(=O)O (racemic) | > 100 µM | inactive | inactive | > 100 µM | inactive |  | 
